WT yeast gro inh = growth inhibition of WT yeast, mitochondrial fusion screen; mitochondrial fusion phenotypic screen, WT strain; inhibition, % at 10 µM; actives 2.1% (n = 190,000); AID 1362; in the data active means inhibition above about 58%; tested in S. cerevisiae
NR3A LBD binder = modulates the human NR3A ligand-binding domain; NR3A LBD differential scanning fluorimetry, Tm shift; 0% = protein alone, 100% = glycine-bound protein; Tm shift relative to glycine control, % at 25 µM; actives 2.5% (n = 340,000);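 active means melting temperature shift of at least 10% of the positive control shift, at one fixed dose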
MPTP inh = inhibitors of mitochondrial permeability transition pore. isolated mouse mitochondria, Ca2+ swelling absorbance, 30 min. inhibition, % at 10 µM. actives 1.4% (n = 360,000);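 active means inhibition of 50% or more, scaled per plate between neutral and stimulator controls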
EBV gp42 inh = inhibitors of Epstein-Barr virus glycoprotein 42 | inhibition, % (tested at 21.74 µM) | Q1HVG2 | AID 1085 | Fluorescence polarization binding assay, mP read-out | actives 0.42% (n = 220,000); in the data active means inhibition above about 50%
Target sequence (Q1HVG2 whole entry, looked up): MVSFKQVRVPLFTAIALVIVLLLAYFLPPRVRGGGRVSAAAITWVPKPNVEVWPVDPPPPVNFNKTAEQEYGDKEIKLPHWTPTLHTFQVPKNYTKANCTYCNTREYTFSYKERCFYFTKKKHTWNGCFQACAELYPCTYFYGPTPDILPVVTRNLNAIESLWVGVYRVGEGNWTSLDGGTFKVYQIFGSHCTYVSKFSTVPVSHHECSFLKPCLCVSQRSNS
CHOP inh = CHOP inhibition in unfolded protein response. inhibition, % at 10 µM. AID 2732. actives 3.8% (n = 220,000). CHO-K1 CHOP-promoter luciferase, tunicamycin-induced, 15-18 h;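 active means compounds that reduced the stress-induced luciferase reporter signal by more than about 70% of percent inhibition, limit read from the data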
Tb MetRS inh = Trypanosoma brucei MetRS inhibition | purified T. brucei MetRS, ATP depletion, Kinase-Glo luminescence | actives 0.4% (n = 360,000) | inhibition, % at 11.9 µM | AID 624268;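 active means inhibition above a per-plate cutoff of the control wells' mean inhibition plus 3 SD, cut at about 5.5% in these data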
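Material – parasite MetRS enzyme · Medium – HEPES-MgCl2-KCl buffer plus DTT, spermine, BSA, pyrophosphatase · Reagent – ATP, methionine and E. coli bulk tRNA substrates · Times – 15 min enzyme-compound preincubation, 2 h reaction, 10 min detection, 25 °C · Measured by – luminescence of leftover ATP · Evaluation – percent inhibition relative to median high and low control wells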
MPTP counter = membrane potential counter-screen of mitochondrial pore inhibitors; shares compounds with MPTP inh; isolated mitochondria, Rhodamine 123 fluorescence; inhibition, % at 10 µM; actives 78% (n = 5,000); in the data active means inhibition above about 22%
MPTP abs DR = MPTP inhibition, dose response swelling confirmation; shares compounds with MPTP inh; isolated mitochondria swelling, absorbance; IC50, µM; actives 58% (n = 780); in the data active means IC50 below about 20 µM
MPTP counter DR = MPTP inhibitor counter-screen activity, dose response. shares compounds with MPTP inh. isolated mitochondria counterscreen, fluorescence read-out. IC50, µM. actives 49% (n = 780); in the data active means IC50 below about 80 µM
Of the large screens only hits and unclear results are named; the others gave an inactive call (follow-up assays come after a bar, where shown). Compounds with a hit are over-represented: about 6.4% of the library has one in this group of screens.

CC(=O)c1cccc(NC(=O)CC(C)n2ccnc2)c1 (stereo not drawn)	none (no result: WT yeast gro inh, EBV gp42 inh, CHOP inh)
O=C(Nc1ccc(F)cc1)C1C2CCC3C(CCC21)C3(Cl)Cl (stereo not drawn)	MPTP inh 61.7 (no result: WT yeast gro inh) | MPTP counter 73.6
CCCCNC(=S)Nc1ccc([N+](=O)[O-])cc1	MPTP inh 95 | MPTP counter 89
CC(=O)c1cccc(NC(=S)NCCc2ccc(Cl)cc2)c1	NR3A LBD binder 15, MPTP inh 83 | MPTP counter 100
CC(C)c1[nH]nc2c1C(C(C)C)C(C#N)=C(N)O2 (stereo not drawn)	none
Cc1cc(NC(=O)COc2ccc(C)c(C)c2)no1	none (no result: WT yeast gro inh, EBV gp42 inh, CHOP inh)
Cc1cc(SCC(=O)N/N=C/c2ccc(O)cc2O)nc2ccccc12	NR3A LBD binder 26, MPTP inh 68 (no result: WT yeast gro inh, EBV gp42 inh, CHOP inh) | MPTP counter 71
O=C(O)CCCn1cc(NC(=O)COc2ccc(F)cc2)cn1	none (no result: WT yeast gro inh, EBV gp42 inh, CHOP inh)
Cc1ccc(C(=O)NNC(=S)NC(=O)c2ccc(Cl)cc2)cc1	MPTP inh 91, CHOP inh 94 | MPTP counter inactive
N#CNC(=Nc1cccc(F)c1)SCc1ccccc1	none
O=C(COC(=O)C1CC2C=CC1C2)Nc1cccc(S(=O)(=O)N2CCCCC2)c1 (stereo not drawn)	MPTP inh 59 | MPTP counter 38
Cn1ncc(Cl)c1C(=O)N1CCN(C(=O)c2ccco2)CC1	MPTP inh 73 | MPTP counter inactive | MPTP abs DR inactive | MPTP counter DR inactive
Cc1ccc(NC(=O)C2COc3ccccc3O2)cc1 (stereo not drawn)	none (no result: WT yeast gro inh, EBV gp42 inh, CHOP inh)
CNCCCC1Sc2ccccc2Oc2ccccc21 (stereo not drawn)	MPTP inh 79.4 | MPTP counter inactive | MPTP abs DR 5.09 | MPTP counter DR inactive
Cc1ccnc(NS(=O)(=O)c2ccc(N3C(=O)c4ccccc4C3=O)cc2)n1	none
CC(C)CSC1=NSC2=NC(=O)/C(=C\c3coc4ccccc4c3=O)C(=N)N12	MPTP inh 89, EBV gp42 inh 104 | MPTP counter 61
COC(=O)c1cc(NC(=O)Nc2cccc(Cl)c2)ccc1Cl	NR3A LBD binder 38, MPTP inh 90, CHOP inh 95 | MPTP counter 73
COc1cccc(NC(=O)Cn2c(-c3cncs3)nc3ccccc32)c1	none
COc1ccc(S(=O)(=O)Nc2ccc(Cc3ccncc3)cc2)cc1OC	MPTP inh 66 (no result: WT yeast gro inh, EBV gp42 inh, CHOP inh) | MPTP counter 78
C=CC[n+]1ccc(/C=C2\C=Cc3cc(C)ccc3N2CC)c2ccccc21	WT yeast gro inh 87, MPTP inh 102, CHOP inh 75 | MPTP counter 76
COC(=O)Nc1ccc(S(=O)(=O)NNC(=O)c2c(O)c3ccccc3[nH]c2=O)cc1	none (no result: WT yeast gro inh, EBV gp42 inh, CHOP inh)
Cc1[nH]c2ccccc2c1/C=N/Nc1ccccc1[N+](=O)[O-]	none
O=C(NCc1ccc(F)cc1)Nc1ccc(Cl)cc1	none
CC(=O)NC(c1ccccc1)c1cccnc1 (stereo not drawn)	none
CCOc1cc(S(=O)(=O)NCc2ccncc2)ccc1Cl	MPTP inh 100 | MPTP counter 101
O=C(Nc1nnc(C(F)(F)F)s1)C1COc2ccccc2O1 (stereo not drawn)	MPTP inh 83.6 | MPTP counter 77.7
Cc1ccc(CNC(=O)Nc2ccc3c(c2)N(C)C(=O)CS3)cc1	none
O=C(O)CNC(=O)c1ccccc1NC(=O)c1ccco1	none
COc1ccc(OCC(=O)NC(=S)Nc2ccc3c4c(cccc24)CC3)cc1	none
Cc1cc(Cl)ccc1NC(=S)NCCc1ccc(Cl)cc1	MPTP inh 88 (no result: WT yeast gro inh, EBV gp42 inh, CHOP inh) | MPTP counter 81
Nc1cc(S(=O)(=O)Nc2cc(Cl)ccc2Cl)ccc1N1CCOCC1	MPTP inh 61 (no result: WT yeast gro inh) | MPTP counter inactive | MPTP abs DR inactive | MPTP counter DR 55
CC(C)OC(=O)c1ccc(NC(=O)CSc2nc3ncccc3[nH]2)cc1	MPTP inh 71 | MPTP counter 47
CS(=O)(=O)c1ccc2nc(NC(=O)Nc3ccc(Cl)cc3)sc2c1	NR3A LBD binder 28, MPTP inh 95 | MPTP counter 78
COc1nc(N/N=C/c2ccc(-c3ccccc3[N+](=O)[O-])o2)nc(N2CCOCC2)n1	none
CC(C)(C)c1ccc(NC(=O)COc2ccc(-n3ccnc3)cc2)cc1	MPTP inh 107.2, CHOP inh 74.2 | MPTP counter 94.1
CCc1ccc(O)c(CNCCNCc2cc(CC)ccc2O)c1	MPTP inh 95 (no result: WT yeast gro inh, EBV gp42 inh, CHOP inh) | MPTP counter inactive
Cc1ccc2c(COC(=O)C3=COCCO3)cc(=O)oc2c1	none
CCC1SC(CC)C(=O)N(CC(=O)NCCc2ccccc2)C1=O (stereo not drawn)	none
Cc1ccc(OCCNC(=O)/C=C/c2ccccc2)cc1	none
Cc1sc2ncnc(N3CCN(S(=O)(=O)c4ccc(Br)cc4)CC3)c2c1C	MPTP inh 93 (no result: WT yeast gro inh, EBV gp42 inh, CHOP inh) | MPTP counter 110
CC(C)CSC1=NSC2=NC(=O)/C(=C\c3ccccc3)C(=N)N12	MPTP inh 73 | MPTP counter 91
CN1CCN(CC#CCn2c3ccccc3c3ccccc32)CC1	MPTP inh 86.0 | MPTP counter inactive | MPTP abs DR inactive | MPTP counter DR inactive
O=C(Nc1nc2ccc(F)cc2s1)C1CCN(S(=O)(=O)c2cc([N+](=O)[O-])ccc2Cl)CC1	MPTP inh 96, CHOP inh 90 | MPTP counter 84
Cc1nc2c(sc(=S)n2Cc2ccco2)c(=O)n1CC(=O)Nc1cc(F)ccc1F	none (no result: WT yeast gro inh, EBV gp42 inh, CHOP inh)
C/C(=C\c1ccccc1)C(=O)Nc1nc2ccc([N+](=O)[O-])cc2s1	MPTP inh 53.4 | MPTP counter 65.6
CCN(CCCNC(=O)CCNC(=O)Cn1ccc2ccccc2c1=O)c1ccccc1	none
COc1ccc(CNS(=O)(=O)c2ccc3c(c2)CC(C)N3C(=O)C2CC2)cc1 (stereo not drawn)	MPTP inh 99.1 (no result: WT yeast gro inh, EBV gp42 inh, CHOP inh) | MPTP counter 87.6
COc1ccc(/C(C)=N/Nc2ncc(Cl)cc2Cl)c(O)c1	MPTP inh 73 | MPTP counter 73
COc1ccccc1N1CCN(C(=O)c2ccoc2C)CC1	MPTP inh 78 | MPTP counter inactive | MPTP abs DR inactive | MPTP counter DR inactive
O=C(Nc1ccc(Cl)cc1)Nc1nnc(SCc2ccccc2)s1	MPTP inh 86.5 | MPTP counter 89.3

Screening results as filed in PubChem.
